Reference: publication PMC5624507 (Advanced functional materials, 2017)
Bridge positions count the residues as written; N and C are the ends. Peptide text beside a SMILES is read from it.

Key:
CD13 (aminopeptidase N) = CD13 (aminopeptidase N) (Homo sapiens, UniProt P15144); assay: CD13 enzyme inhibition / steady-state enzyme kinetic analysis; format: biochemical; settings: for inhibition model (affected Km, but not Vmax of CD13): steady-state kinetics, double reciprocal plot; for effect of glycine N-methylation of the named peptide on CD13 inhibition: methylated vs non-methylated peptide
How it was run: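 Enzyme inhibition was run with methylated and non-methylated peptides. IC50 is the peptide concentration inhibiting 50% of activity, from independent experiments each in duplicate. For steady-state kinetics, initial velocity was measured across varied substrate and peptide amounts and plotted as V versus substrate and as double-reciprocal plots. Ki came from two independent experiments (mean ± SE).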

[1] = system: CD13+ endothelial cells (HUVEC); assay: Binding of peptide-Qdot605 nanoparticles to cultured HUVEC; format: cell-based, human; settings: peptide coupled to Qdot605 fluorescent nanoparticles, 6 nM, 2 h
How it was run: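 The control was nanoparticles activated with sulfo-SMCC but lacking peptide. Cell-bound Qdots (red) were imaged by fluorescence microscopy at 400X, with DAPI nuclear counterstain.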

[2] = format: physicochemical; settings: 37 °C, 0.1 M ammonium bicarbonate, pH 8.5, 16 or 42 h
αvβ3 integrin = αvβ3 integrin (Homo sapiens, UniProt P05106+P06756); assay: Integrin binding assay; settings: after 16 h of incubation in 0.1 M ammonium bicarbonate pH 8.5, 37 °C; competitive ELISA
CD13 = CD13 (Homo sapiens, UniProt P15144); assay: MS analysis of peptides after incubation with CD13; format: biochemical; settings: 40 min incubation with CD13, peptide 30 µM
How it was run: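 Peptides were incubated with or without CD13 (the no-enzyme incubation served as control), then analysed by MS.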

[3] = physiological solutions; cited from earlier work

| Ki (CD13 (aminopeptidase N)) [µM] | inhibition model (affected Km, but not Vmax of CD13) (CD13 (aminopeptidase N)) | asparagine deamidation (change of molecular mass by MS) [2] | binding to αvβ3 integrin after incubation (αvβ3 integrin) | effect of glycine N-methylation of the named peptide on CD13 inhibition (CD13 (aminopeptidase N)) | change in molecular mass upon incubation with CD13 (peptide cleavage) (CD13) | Compound | binding to CD13+ endothelial cells (HUVEC) [1] | half-life (deamidation) [3] [h] |
| --- | --- | --- | --- | --- | --- | --- | --- | --- |
| 134 ± 28 | competitive inhibition |  |  |  |  | N=C(N)NCCC[C@@H]1NC(=O)CNC(=O)[C@H](CC(N)=O)NC(=O)[C@@H](N)CSSC[C@@H](C(=O)O)NC1=O [CNGRC, reference compound] (H-CNGRC-OH; disulfide 1-5; N-terminus and C-terminus assumed) |  |  |
| 12.4 ± 5.4 | competitive inhibition | complete deamidation | could bind | did not impair CD13 binding | No change | N=C(N)NCCC[C@@H]1NC(=O)CNC(=O)[C@H](CC(N)=O)NC(=O)CNC(=O)[C@H](CS)NC(=O)CNC1=O [N1, c[CGNGRG]] (cyclo(CGNGRG)) | could bind |  |
|  |  |  |  |  |  | CNGRCG |  | 3 to 5 |
|  |  |  | could bind | reduction of inhibitory potency |  | cyclo(CNGRGG) [N3] |  |  |
